Myeloid diff MLP = compounds promoting myeloid differentiation; ER-HoxA9 myeloid progenitors, lysozyme-GFP differentiation, flow cytometry; calls only at 10 µM; 1% of 360,000 active; AID 624256;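 active means normalized GFP-positive differentiation at or above the plate's own cutoff, the solvent-only control mean plus 3 SD; inconclusive means no clear call, values can overlap the other calls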;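 further: cells exposed to compound for four days before flow analysis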
MC4R barr agon = human MC4R agonism via beta-arrestin; 0.98% of 360,000 active; U2OS MC4R beta-arrestin complementation, luminescence; percent of melanotan II response, DMSO zero; P32245; AID 540308; activation, % at 8.9 µM;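 active means activation above a per-plate cutoff, the mean activation of sample wells on that plate plus 3 SD, cut at about 8% in these data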
Target sequence (P32245 whole entry, looked up): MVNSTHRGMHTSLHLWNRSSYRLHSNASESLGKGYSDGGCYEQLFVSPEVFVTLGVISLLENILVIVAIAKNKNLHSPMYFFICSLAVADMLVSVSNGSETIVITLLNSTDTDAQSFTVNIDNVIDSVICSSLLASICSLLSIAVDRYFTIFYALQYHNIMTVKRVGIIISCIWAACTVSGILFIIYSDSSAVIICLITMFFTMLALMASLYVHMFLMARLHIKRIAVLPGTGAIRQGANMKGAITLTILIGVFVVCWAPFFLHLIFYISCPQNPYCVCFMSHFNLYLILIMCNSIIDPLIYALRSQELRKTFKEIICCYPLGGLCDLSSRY
MC4R antag cAMP = human MC4R antagonism in cAMP assay; P32245; MC4R-expressing cells, MTII-stimulated cAMP, LANCE TR-FRET; inhibition, % at 6.5 µM; 0.48% of 360,000 active; AID 540295;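 active means inhibition above its plate's cutoff, the mean of tested wells on that plate plus 3 SD, cut at about 29% in these data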;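 further: 0% = Melanotan II alone and 100% = Melanotan II plus saturating MCL0020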
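Material: human MC4R-expressing U2OS cells. Probe or stimulus: Melanotan II challenge. Dosing: 6.5 µM single dose. Times: 30-min compound, 1-h challenge, 1-h detection, room temperature. Technique: TR-FRET with Eu-cAMP and labeled anti-cAMP, 671 nm. Replication: singlicate.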
EBI2 antag = blocks human EBI2 receptor beta-arrestin signaling. P32249. EBI2 beta-arrestin recruitment, luminescence, 7a,25-OHC stimulated. inhibition, % at 5 µM. 0.81% of 360,000 active; in the data active means inhibition above about 38%;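 further: enzyme fragment complementation signal reports receptor beta-arrestin coupling in cells; 0% = agonist plus DMSO wells and 100% = wells without agonist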
Granule exo inh = blocks lytic granule exocytosis. TALL-104 LAMP-1 surface exposure, flow cytometry; cells stimulated with thapsigargin and PMA. inhibition, % at 10 µM. AID 651702. 0.66% of 360,000 active;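 active means inhibition above about 55%, limit read from the data; inconclusive means no clear call, values can overlap the other calls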
Myeloid diff CP1 = myeloid differentiation induction; shares compounds with Myeloid diff MLP; ER-HoxA9 myeloid progenitors, GFP/Mac1 double-positive flow; calls only; 2% of 2,300 active;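 active means share of green or green-and-red cells above 9 and 9% in run 1 or 4 and 3% in run 2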
GFP autofluor = compound fluorescence in myeloid differentiation counter-screen. shares compounds with Myeloid diff MLP. 7.4% of 2,300 active. fluorescence response, % (no concentration beside the values). ER-HoxA9 myeloid progenitors, no estrogen, GFP autofluorescence flow cytometry; vehicle wells 0%, positive control 100%;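 active means over 5% cells positive for green fluorescent reporter, or over 2% positive for both it and APC stain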;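 further: range taken on the double positive population between DMSO and positive control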
Numbers without * were called inactive; i = inactive; ? = inconclusive; · = no result shown; + = active, no number. This is a sample that favours compounds with a hit; in the whole collection about 3.7% have one here.

SMILES	Myeloid diff MLP	MC4R barr agon	MC4R antag cAMP	EBI2 antag	Granule exo inh	Myeloid diff CP1	GFP autofluor
CN(C)CCN(C)C1CN(Cc2ccc(F)cc2)S(=O)(=O)C1 (stereo not given)	i	·	·	-4	1	·	·
CN1CCc2c(sc(/N=C/c3cccs3)c2C(N)=O)C1	i	0	3	8	0	i	0
CCc1ccc([C@@H]2CC(=O)[C@@H]3CN(S(=O)(=O)c4ccccc4)[C@H](c4ccc(OC)cc4)C[C@@H]3N2S(=O)(=O)c2ccc(C)cc2)cc1	i	·	·	2	-2	·	·
O=C(NCc1ccc(Cl)cc1)c1n[nH]c([N+](=O)[O-])c1Cl	i	-1	10	-4	4	·	·
COc1ccc(OCCOC(=O)CNC(=O)c2ccc(F)cc2)cc1	i	-2	8	-3	8	·	·
COCCNC(=O)C(=O)NNC(=O)CCc1ccccc1	i	-4	15	1	-1	·	·
COc1ccccc1C(=O)NNC(=S)NC(=O)c1ccco1	i	-4	5	4	2	·	·
CCOc1ccccc1NC(=O)c1cnc(NS(=O)(=O)c2ccccc2)nc1	i	-1	-2	-10	0	·	·
Cc1ccc([N+](=O)[O-])cc1NC(=O)CCc1ccccc1	i	0	-2	-2	-2	·	·
CC(CN1CCCCC1)OC(=O)c1ccc2c(c1)OCO2 (stereo not given)	i	-1	2	-5	-3	·	·
CCOc1ccccc1C(=O)Nn1c(C2CCC2)nc2ccccc2c1=O	+	1	-1	6	-6	i	0
O=C(CSc1c2c(nc3cc(Cl)ccc13)CCCC2)NCCCN1CCOCC1	i	-2	11	2	12	·	·
C=CCc1cc(C=O)cc(OCC)c1O	i	-1	8	-12	-3	·	·
CC1(C)NC(=O)N(CC(=O)OCC(=O)c2ccc(Cl)s2)C1=O	i	-1	3	3	4	·	·
CC1O[C@@H](OC2C(COC3OC(CO)C(O)[C@H](O)C3O)OC(OC3CC[C@]4(C)C(CC[C@@]5(C)[C@@H]4CC=C4[C@@H]6CC(C)(C)CC[C@]6(CO)C(O)C[C@]45C)C3(C)C)C(O)C2O)C(O)C(O)C1O (stereo not given in full)	i	-2	14	-8	-3	·	·
COc1ccccc1C(c1nnnn1Cc1ccco1)N1CCN(c2cccc(C)c2C)CC1 (stereo not given)	i	2	8	31	9	i	0
CCOc1ccc(N(CC(=O)Nc2ccccc2C(=O)N2CCCC2)S(C)(=O)=O)cc1	i	-2	-1	-5	-24	·	·
O=C(OCc1ccccc1)N1CCC2CC1c1c(-c3ccc(C(F)(F)F)cc3)cccc12 (stereo not given)	i	2	12	2	-1	·	·
O=C(c1ccc(Cl)c(S(=O)(=O)N2CCCCC2)c1)N1CCN(Cc2ccccc2)CC1	i	-2	0	-4	1	·	·
COc1cc(C(=O)NCCC(=O)NCc2c(F)cc(F)cc2F)cc(OC)c1OC	i	0	7	-3	-7	i	0
CC(C)(C)OC(=O)N[C@H](C(=O)OC(C)(C)C)c1ccc2c(c1)OCO2	i	-1	-4	-2	6	·	·
O=C(CNC(=S)N(Cc1ccccc1Cl)C1CCCC1)NCCN1CCOCC1	·	-3	10	6	-2	·	·
Nc1ccc(-n2nc3ccccc3n2)cc1	i	2	9	3	-6	·	·
Cc1ccc(C)c(NC(=O)CSc2ncnc3nc[nH]c23)c1	i	-1	8	-1	2	·	·
CC(=O)Nc1ccc(S(=O)(=O)N2CCN=C2SCc2ccc(F)cc2)cc1	i	-2	0	3	2	·	·
SMILES	Myeloid diff MLP	MC4R barr agon	MC4R antag cAMP	EBI2 antag	Granule exo inh	Myeloid diff CP1	GFP autofluor
CN1CC(=O)N(CC(=O)Nc2ccc(N3CCOCC3)cc2)C1=O	i	0	5	0	-1	·	·
CCn1ncc(C2=NOC(C(=O)Nc3cc(OC)c(Cl)cc3OC)C2)c1C (stereo not given)	i	1	2	-2	0	i	0
O=C1c2ccccc2CCC12OC2c1ccc([N+](=O)[O-])cc1 (stereo not given)	i	-2	-7	-5	10	·	·
CN(C(=O)c1ccc(NC(=O)Cc2ccc(NC(=O)C3CCCN(C(=O)C4CCCCC4)C3)cc2)cc1)C1CC1 (stereo not given)	i	0	3	-7	1	·	·
CSc1nc(NNC=O)cc(Oc2ccc(NC(C)=O)cc2)n1	i	0	3	-8	19	·	·
CN(C)S(=O)(=O)c1cccc(C(=O)NC(=S)N(CCC#N)Cc2cccnc2)c1	i	-1	-9	-4	-1	i	2
CCCCCCCCN1C(=O)[C@H](CC(=O)NCCC(C)C)C[C@@]2(C(=O)OCC)CCC=C12	i	·	·	10	-10	·	·
COc1cc2ccccc2cc1C(=O)N1CCc2ccccc21	i	-5	0	10	2	·	·
COC(=O)c1ccc(Nc2cc(C)nc3ccc(C)cc23)cc1	+	1	13	21	20	i	3
CN(C)c1ccc(C(C#N)c2ccccc2)nn1 (stereo not given)	i	0	3	-2	-4	·	·
Cc1cc(OCC(=O)N2CCCC2)ccc1Cl	i	1	3	23	-2	·	·
O=C(COc1ccc(Cl)cc1)NCc1n[nH]c(=O)c2ccccc12	i	-4	0	10	-5	·	·
CC1CCN(S(=O)(=O)c2ccc(C(C)C)cc2)CC1	+	1	8	16	0	i	41*
O=C(CCNC(=O)N1CC(=O)Nc2ccccc21)NCc1cccc(C(F)(F)F)c1	i	-2	-5	1	-6	·	·
O=C(CNS(=O)(=O)c1ccccc1)Nc1cccc([N+](=O)[O-])c1	+	-3	0	7	-8	i	1
Cc1ccnc(NC(=O)c2ccc(S(=O)(=O)N3CCCCCC3)cc2)c1	i	-5	13	14	-2	·	·

High-throughput results deposited in PubChem BioAssay by several laboratories.
